Assays:
[1] = Growth inhibition of human OVCAR4 cells after 48 hrs by coulter counting analysis; assay type: functional; settings: OVCAR-4, 48 h
Summary of the method: (§1)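 Five-dose NCI-60 follow-up, 0.01–100 µM, made from DMSO stock in buffered saline (final DMSO <1%), in duplicate wells. Cells in RPMI 1640 with 10% FBS at 6×10^4 cells/ml, 37 °C, 5% CO2, 48 h. Cells diluted tenfold in saline, Coulter-counted and corrected for dilution. GI50, TGI and LC50 taken from log concentration–percent growth curves.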

[2] = Growth inhibition of human OVCAR8 cells after 48 hrs by coulter counting analysis; assay type: functional; settings: OVCAR-8, 48 h; summary of the method: as §1
SK-OV-3 = assay: Growth inhibition of human SKOV3 cells after 48 hrs by coulter counting analysis; assay type: functional; settings: SK-OV-3, 48 h; summary of the method: as §1
[3] = Growth inhibition of human RXF393 cells after 48 hrs by coulter counting analysis; assay type: functional; settings: RXF 393, 48 h; summary of the method: as §1
[4] = Growth inhibition of human UO31 cells after 48 hrs by coulter counting analysis; assay type: functional; settings: UO-31, 48 h
Summary of the method: (§2)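 NCI five-dose screen, 0.01-100 µM, from DMSO stocks diluted in buffer saline (final DMSO <1%). Cells grown in RPMI 1640 + 10% FBS, seeded at 6×10^4 cells/ml, in duplicate wells. Exposure 48 h at 37 °C, 5% CO2. Cells diluted 10-fold in saline and counted by Coulter counter. GI50 derived from log concentration–percent growth inhibition curves. Controls carried matching PBS/saline/DMSO.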

PC-3 = assay: Growth inhibition of human PC3 cells after 48 hrs by coulter counting analysis; assay type: functional; settings: PC-3, 48 h; summary of the method: as §1
DU-145 = assay: Growth inhibition of human DU145 cells after 48 hrs by coulter counting analysis; assay type: functional; settings: DU-145, 48 h
Summary of the method: (§3)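 NCI five-dose screen at 0.01-100 µM, diluted from DMSO stocks in buffered saline (final DMSO <1%). Cells at 6×10^4 cells/ml in RPMI 1640 with 10% FBS, in duplicate wells, at 37 °C under 5% CO2 for 48 h. Cells diluted tenfold in saline and Coulter-counted. GI50, TGI and LC50 taken from log concentration-growth inhibition curves.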

MDA-MB-231 = assay: Growth inhibition of human MDA-MB-231 cells after 48 hrs by coulter counting analysis; assay type: functional; settings: MDA-MB-231, 48 h; summary of the method: as §3
[5] = Growth inhibition of human Hs 578T cells after 48 hrs by coulter counting analysis; assay type: functional; summary of the method: as §3
[6] = Growth inhibition of human BT549 cells after 48 hrs by coulter counting analysis; assay type: functional; settings: BT-549, 48 h; summary of the method: as §3
T47D = assay: Growth inhibition of human T47D cells after 48 hrs by coulter counting analysis; assay type: functional; summary of the method: as §1
MDA-MB-468 = assay: Growth inhibition of human MDA-MB-468 cells after 48 hrs by coulter counting analysis; assay type: functional; settings: MDA-MB-468, 48 h; summary of the method: as §1
[7] = target: Cyclin-dependent kinase 2/cyclin E1 (Homo sapiens) (UniProt P24864+P24941); assay: Inhibition of CDK2/Cyclin E1 (unknown origin) at 20 uM after 30 mins by scintillation counting analysis relative to control; assay type: protein-complex assay
Summary of the method: (§4)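 Recombinant kinases, cloned, expressed and purified in-house. Radiometric ³³P-ATP assay with kinase at ~10-50 nM final and 1-5 µg peptide or protein substrate. Compound at 20 µM final, in duplicate. Reaction started by adding ATP, run 30 min at ambient temperature, then spotted on P81 phosphocellulose. Plates washed in 1% phosphoric acid and counted by scintillation. No-substrate blank subtracted. Result is mean % activity change versus DMSO control.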

[8] = target: Cyclin-dependent kinase 4/cyclin D1 (Homo sapiens) (UniProt P11802+P24385); assay: Inhibition of CDK4/Cyclin D1 (unknown origin) at 20 uM after 30 mins by scintillation counting analysis relative to control; assay type: protein-complex assay; summary of the method: as §4
[9] = target: Glycogen synthase kinase-3 beta (Homo sapiens) (UniProt P49841); assay: Inhibition of GSK-3beta (unknown origin) at 20 uM after 30 mins by scintillation counting analysis relative to control; summary of the method: as §4
Glycogen synthase kinase-3 beta (Homo sapiens), sequence (P49841 whole entry, looked up): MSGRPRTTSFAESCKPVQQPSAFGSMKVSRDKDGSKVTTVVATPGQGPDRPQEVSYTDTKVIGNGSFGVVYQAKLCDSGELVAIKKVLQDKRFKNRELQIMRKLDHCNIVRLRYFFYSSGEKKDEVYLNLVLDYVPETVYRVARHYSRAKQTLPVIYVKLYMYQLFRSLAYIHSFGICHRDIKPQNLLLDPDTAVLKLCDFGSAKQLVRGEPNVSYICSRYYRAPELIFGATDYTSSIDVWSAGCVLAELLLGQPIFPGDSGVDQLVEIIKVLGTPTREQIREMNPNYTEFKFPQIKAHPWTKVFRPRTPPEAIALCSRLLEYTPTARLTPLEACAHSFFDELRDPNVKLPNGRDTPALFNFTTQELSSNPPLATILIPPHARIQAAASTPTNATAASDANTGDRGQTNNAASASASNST

K562 = assay: Growth inhibition of human K562 cells after 48 hrs by coulter counting analysis; assay type: functional; settings: K562, 48 h; summary of the method: as §3
[10] = Growth inhibition of human MOLT4 cells after 48 hrs by coulter counting analysis; assay type: functional; settings: MOLT-4, 48 h; summary of the method: as §1
RPMI-8226 = assay: Growth inhibition of human RPMI8226 cells after 48 hrs by coulter counting analysis; assay type: functional; settings: RPMI-8226, 48 h; summary of the method: as §1
HOP-62 = assay: Growth inhibition of human HOP62 cells after 48 hrs by coulter counting analysis; assay type: functional; settings: HOP-62, 48 h; summary of the method: as §3
NCI-H322M = assay: Growth inhibition of human NCI-H322M cells after 48 hrs by coulter counting analysis; assay type: functional; summary of the method: as §1
NCI-H460 = assay: Growth inhibition of human NCI-H460 cells after 48 hrs by coulter counting analysis; assay type: functional; settings: NCI-H460, 48 h; summary of the method: as §1
NCI-H522 = assay: Growth inhibition of human NCI-H522 cells after 48 hrs by coulter counting analysis; assay type: functional; settings: NCI-H522, 48 h; summary of the method: as §1
COLO 205 = assay: Growth inhibition of human COLO205 cells after 48 hrs by coulter counting analysis; assay type: functional; settings: COLO 205, 48 h; summary of the method: as §3
HCT-116 = assay: Growth inhibition of human HCT116 cells after 48 hrs by coulter counting analysis; assay type: functional; settings: HCT-116, 48 h; summary of the method: as §3
[11] = Growth inhibition of human HCT15 cells after 48 hrs by coulter counting analysis; assay type: functional; settings: HCT-15, 48 h; summary of the method: as §3
HT-29 = assay: Growth inhibition of human HT-29 cells after 48 hrs by coulter counting analysis; assay type: functional; settings: HT-29, 48 h; summary of the method: as §3
SW-620 = assay: Growth inhibition of human SW620 cells after 48 hrs by coulter counting analysis; assay type: functional; settings: SW-620, 48 h; summary of the method: as §1
SF-268 = assay: Growth inhibition of human SF268 cells after 48 hrs by coulter counting analysis; assay type: functional; settings: SF-268, 48 h; summary of the method: as §1
SNB-75 = assay: Growth inhibition of human SNB75 cells after 48 hrs by coulter counting analysis; assay type: functional; settings: SNB-75, 48 h; summary of the method: as §1
U-251 = assay: Growth inhibition of human U251 cells after 48 hrs by coulter counting analysis; assay type: functional; settings: U-251, 48 h; summary of the method: as §2
[12] = Growth inhibition of human LOXIMVI cells after 48 hrs by coulter counting analysis; assay type: functional; settings: LOX IMVI; summary of the method: as §3
Malme-3M = assay: Growth inhibition of human MALME-3M cells after 48 hrs by coulter counting analysis; assay type: functional; summary of the method: as §3
M14 = assay: Growth inhibition of human M14 cells after 48 hrs by coulter counting analysis; assay type: functional; settings: M14, 48 h; summary of the method: as §3
[13] = Growth inhibition of human UACC257 cells after 48 hrs by coulter counting analysis; assay type: functional; settings: UACC-257, 48 h; summary of the method: as §2
IGROV-1 = assay: Growth inhibition of human IGROV1 cells after 48 hrs by coulter counting analysis; assay type: functional; settings: IGROV-1, 48 h; summary of the method: as §3
[14] = Growth inhibition of human OVCAR3 cells after 48 hrs by coulter counting analysis; assay type: functional; settings: OVCAR-3, 48 h; summary of the method: as §1
TK-10 = assay: Growth inhibition of human TK10 cells after 48 hrs by coulter counting analysis; assay type: functional; settings: TK-10, 48 h; summary of the method: as §2
[15] = Growth inhibition of human EKVX cells after 48 hrs by coulter counting analysis; assay type: functional; summary of the method: as §3
[16] = read-out: LC50 (the source's name)

| SMILES | GI50 [1] | GI50 [2] | GI50 (SK-OV-3) | GI50 [3] | GI50 [4] | GI50 (PC-3) | GI50 (DU-145) | GI50 (MDA-MB-231) | GI50 (T47D) | GI50 (MDA-MB-468) | inhibition [7] | inhibition [8] | inhibition [9] | GI50 (K562) | GI50 [10] | GI50 (RPMI-8226) | GI50 (HOP-62) | GI50 (NCI-H322M) | GI50 (NCI-H460) | GI50 (NCI-H522) | further results |
| --- | --- | --- | --- | --- | --- | --- | --- | --- | --- | --- | --- | --- | --- | --- | --- | --- | --- | --- | --- | --- | --- |
| COc1c2ccoc2c(/C=C/C=O)c2oc(-c3ccccc3)cc(=O)c12 | 3200 nM | 2860 nM | 6340 nM | 4260 nM | 3630 nM | 3230 nM | 10700 nM | 4100 nM | 2140 nM | 7020 nM | 6% | 0% | 58% | 3210 nM | 2060 nM | 2240 nM | 2490 nM | 9690 nM | 11300 nM | 17600 nM | GI50 [5]: 7200 nM; GI50 [6]: 2880 nM; GI50 (COLO 205): 27700 nM; GI50 (HCT-116): 1700 nM; GI50 [11]: 2520 nM; GI50 (HT-29): 25100 nM; GI50 (SW-620): 2160 nM; GI50 (SF-268): 4230 nM; GI50 (SNB-75): 8300 nM; GI50 (U-251): 3060 nM; GI50 [12]: 1480 nM; GI50 (Malme-3M): 3470 nM; GI50 (M14): 3320 nM; GI50 [13]: 11500 nM; GI50 (IGROV-1): 17500 nM; GI50 [14]: 5190 nM |
| COc1c2occc2c(OC)c2c(=O)c(CN3CCOCC3)c(/C=C/c3ccc(N(C)C)cc3)oc12 | 2470 nM | 5150 nM | 2720 nM | 1810 nM | 1430 nM | 1690 nM | 1670 nM | 2220 nM | 2210 nM | 1760 nM | 0% | 12% | 13% | 1850 nM | 1580 nM | 1490 nM | 2330 nM | 1650 nM | 2020 nM | 1830 nM | GI50 (TK-10): 2460 nM; GI50 [15]: 2240 nM; LC50 (lethal concentration, 50% net cell kill) (NCI-H460): 8480 nM; GI50 (COLO 205): 1660 nM; CC50 (COLO 205; [16]): 5870 nM; GI50 (HCT-116): 2110 nM; GI50 [11]: 2250 nM; GI50 (HT-29): 2200 nM; CC50 (HT-29; [16]): 6680 nM; GI50 (SW-620): 2380 nM; GI50 (SF-268): 2220 nM; GI50 (SNB-75): 1390 nM; LC50 (SNB-75): 5750 nM; GI50 (U-251): 2490 nM; GI50 (Malme-3M): 2080 nM; CC50 (Malme-3M; [16]): 8650 nM; GI50 (M14): 2340 nM; GI50 [13]: 2540 nM; GI50 (IGROV-1): 1790 nM; GI50 [14]: 1760 nM |
| COc1ccc(-c2cc(=O)c3c(OC)c4ccoc4c(/C=C/C=O)c3o2)cc1 | 3800 nM | 2830 nM | 4730 nM | 2150 nM | 3170 nM | 2580 nM | 4530 nM | 4220 nM | 2030 nM | 3580 nM | 0% | 0% | 11% | 2800 nM | 1840 nM | 1370 nM | 2980 nM | 5060 nM | 4700 nM | 34600 nM | GI50 [5]: 10400 nM; GI50 [6]: 2140 nM; GI50 (COLO 205): 27600 nM; GI50 (HCT-116): 1060 nM; GI50 [11]: 1730 nM; GI50 (HT-29): 18100 nM; GI50 (SW-620): 2300 nM; GI50 (SF-268): 4380 nM; GI50 (SNB-75): 3130 nM; GI50 (U-251): 2530 nM; GI50 [12]: 1080 nM; GI50 (Malme-3M): 3790 nM; GI50 (M14): 2240 nM; GI50 [13]: 3630 nM; GI50 (IGROV-1): 13600 nM; GI50 [14]: 3920 nM |

— ChEMBL document CHEMBL3286372, “Design, synthesis and structure-activity relationship of novel semi-synthetic flavonoids as antiproliferative agents” (2014)
